Measurements gathered from unrelated publications.
Compare with care: the assays were run in different laboratories.
Organism: Plasmodium falciparum
Observed: parasite growth

Structure (SMILES)	technique	strain	tested at	time	setting	quantity	value
CN1CCN(c2ncc(-c3ccc4c(Nc5cnccn5)ccnc4c3)cn2)CC1	–	D6	–	–	drug-resistant strain, blood stage	EC50	26 nM
Cc1ccc(-c2ccccc2C(=O)Nc2c(C)cccc2C(=O)O)cc1	SYBR Green	NF54	10 µM	96 h	blood stage	inhibition	8.4%
COc1ccc(Nc2ccnc3cc(-c4cn[nH]c4)ccc23)cc1Cl	–	D6	–	–	drug-resistant strain, blood stage	EC50	250 nM
O=C(Nc1cc(F)ccc1C(=O)O)c1ccc(-c2ccccc2)cc1	SYBR Green	NF54	10 µM	96 h	blood stage	inhibition	17.2%
c1ccc2sc(-c3ccnc(Nc4ccc(CN5CCC(N6CCCC6)CC5)cc4)n3)cc2c1	SYBR Green	3D7	1 µM	–	blood stage	inhibition	> 75%
Cc1cccc(C(=O)O)c1NC(=O)c1cccc(-c2ccccc2)c1	–	NF54	2 µM	48 h	gametocyte	inhibition	31.8%
CN1CCN(S(=O)(=O)c2ccc(-c3ccc4c(Nc5ccc6[nH]nnc6c5)ccnc4c3)cc2)CC1	–	D6	–	–	drug-resistant strain, blood stage	EC50	27 nM
CCn1cc(-c2nc(C)no2)c(=O)c2cc(F)c(N3CCC(C)CC3)cc21	–	3D7	–	72 h	blood stage	EC50	19 nM
CCN(CC)CCCC(C)Nc1ccnc2cc(Cl)ccc12 (centres unmarked)	–	NF54	–	–	blood stage	IC50	4.2 nM
CCn1cc(-c2nc(C)no2)c(=O)c2cc(F)c(N3CCC(Cc4ccccc4)CC3)cc21	–	3D7	–	72 h	blood stage	EC50	9 nM
CN1CCN(c2ccnc(Nc3ccc4c(Nc5ccc(OCc6cccc(F)c6)c(Cl)c5)ccnc4c3)n2)CC1	–	D6	–	–	drug-resistant strain, blood stage	EC50	25 nM
CCOC(=O)c1cn(CC)c2cc(N3CCC(C)CC3)c(F)cc2c1=O	–	3D7	–	72 h	blood stage	EC50	28 nM
CN1CCN(S(=O)(=O)c2ccc(-c3ccc4c(Nc5ccc(C(F)(F)F)nc5)ccnc4c3)cc2)CC1	–	D6	–	–	drug-resistant strain, blood stage	EC50	160 nM
CCn1cc(-c2nc(C)no2)c(=O)c2cc(F)c(N3CCC(C)(C)CC3)cc21	–	3D7	–	72 h	blood stage	EC50	1480 nM
COc1ccc(Nc2ccnc3cc(Nc4nccc(N5CCN(C)CC5)n4)ccc23)cc1Cl	–	D6	–	–	drug-resistant strain, blood stage	EC50	99 nM
O=C(Nc1c(F)cccc1C(=O)O)c1ccc(-c2ccccc2)cc1	–	NF54	2 µM	48 h	gametocyte	inhibition	38.8%
CCn1cc(-c2ccccn2)c(=O)c2cc(F)c(N3CCC(C)CC3)cc21	–	3D7	–	72 h	blood stage	EC50	> 10000 nM
O=C(Nc1ccc(F)cc1C(=O)O)c1ccc(-c2ccccc2)cc1	SYBR Green	NF54	10 µM	96 h	blood stage	inhibition	12.7%
CCn1cc(-c2nnc(-c3cccnc3)o2)c(=O)c2cc(F)c(N3CCC(C)CC3)cc21	–	3D7	–	72 h	blood stage	EC50	> 10000 nM
CCN(CC)CCCC(C)Nc1ccnc2cc(Cl)ccc12 (centres unmarked)	–	D6	–	–	blood stage	IC50	30 nM
